Assay results as given in ChEMBL document CHEMBL4028836, “Optimization of M4 positive allosteric modulators (PAMs): The discovery of VU0476406, a non-human primate in vivo tool compound for translational pharmacology” (Bioorg Med Chem Lett, 2017).

Experiments:
[1] = Unbound plasma concentration in rat; format: ADME, cell-free
[2] = biological target: Muscarinic acetylcholine receptor M2 (Homo sapiens, UniProt P08172); test: Activity at human M2 receptor
[3] = biological target: T1, Muscarinic acetylcholine receptor M4 (Homo sapiens, UniProt P08173); test: Positive allosteric modulation of human M4 receptor expressed in CHO cells coexpressing Gqi5 assessed as increase in acetylcholine-induced calcium mobilization; format: functional, cell-based; details: read-out: EC50
T1 sequence (P08173 whole entry): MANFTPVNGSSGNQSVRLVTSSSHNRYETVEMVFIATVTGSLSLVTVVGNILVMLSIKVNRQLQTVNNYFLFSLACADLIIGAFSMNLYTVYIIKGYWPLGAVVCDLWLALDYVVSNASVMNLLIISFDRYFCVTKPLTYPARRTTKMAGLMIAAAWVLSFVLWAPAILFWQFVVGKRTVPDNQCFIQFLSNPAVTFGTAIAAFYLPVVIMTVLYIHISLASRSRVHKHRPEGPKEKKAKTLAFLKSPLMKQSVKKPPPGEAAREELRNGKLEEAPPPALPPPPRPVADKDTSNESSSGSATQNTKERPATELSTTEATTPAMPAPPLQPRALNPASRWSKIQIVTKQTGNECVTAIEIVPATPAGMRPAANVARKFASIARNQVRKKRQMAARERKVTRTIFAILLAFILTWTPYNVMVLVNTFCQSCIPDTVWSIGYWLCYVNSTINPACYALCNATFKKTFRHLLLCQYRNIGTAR
How it was run: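 Calcium mobilization in CHO cells expressing hM4 with Gqi5. Compound added in presence of a fixed EC20 concentration of acetylcholine. Values are means of three independent experiments, each run in triplicate.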

[4] = test system: Salmonella typhimurium; test: Mutagenicity in Salmonella typhimurium TA100 in presence of S9 fraction by mini-Ames test; format: toxicity; details: salmonella enterica subsp. enterica serovar typhimurium
How it was run: (§1)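 Mini-Ames mutagenicity assay in Salmonella typhimurium strains TA98 and TA100, run with and without S9 metabolic activation.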

[5] = Drug metabolism in cynomolgus monkey cryopreserved hepatocytes assessed as metabolite M1 formation; format: ADME, cell-based, Macaca fascicularis, Hepatocyte
[6] = Brain to plasma permeability coefficient, Kp of the compound in dog at 3 mg/kg, iv or po at 2 hrs post dose; format: ADME, organism-based, Canis lupus familiaris
How it was run: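 Dog terminal study, with brain, plasma and CSF collected at 2.0 hr. Brain:plasma Kp, Kp,uu and Ccsf:Cplasma,u were derived.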

[7] = test system: Salmonella typhimurium; test: Mutagenicity in Salmonella typhimurium TA100 in absence of S9 fraction by mini-Ames test; format: toxicity; details: salmonella enterica subsp. enterica serovar typhimurium; how it was run: as §1
[8] = Drug metabolism in human cryopreserved hepatocytes assessed as metabolite M2 formation; format: ADME, cell-based, Hepatocyte
[9] = Unbound plasma concentration in human; format: ADME, cell-free
[10] = Drug metabolism in dog cryopreserved hepatocytes assessed as metabolite M6 formation; format: ADME, cell-based, Canis lupus familiaris, Hepatocyte
[11] = biological target: Muscarinic acetylcholine receptor M3 (Homo sapiens, UniProt P20309); test: Activity at human M3 receptor
[12] = biological target: Voltage-gated inwardly rectifying potassium channel KCNH2 (Homo sapiens, UniProt Q12809); test: Inhibition of human ERG
[13] = Positive allosteric modulation of cynomolgus monkey M4 receptor assessed as increase in acetylcholine-induced calcium mobilization; design: species or system Macaca fascicularis
How it was run: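 M4 PAM concentration-response curves measured by calcium mobilization at the stated species' receptor. Potency reported as EC50/pEC50 and efficacy as % of acetylcholine maximum.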

[14] = Drug metabolism in cynomolgus monkey cryopreserved hepatocytes assessed as metabolite M6 formation; format: ADME, cell-based, Macaca fascicularis, Hepatocyte
[15] = Ratio of unbound brain to plasma concentration in dog at 3 mg/kg, iv or po at 2 hrs post dose; format: ADME, organism-based, Canis lupus familiaris
How it was run: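 CNS penetration in dog by terminal study at 2.0 hr. Brain:plasma Kp, Kp,uu and unbound CSF:plasma ratio determined.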

Chain of Muscarinic acetylcholine receptor M2 (P08172 whole entry): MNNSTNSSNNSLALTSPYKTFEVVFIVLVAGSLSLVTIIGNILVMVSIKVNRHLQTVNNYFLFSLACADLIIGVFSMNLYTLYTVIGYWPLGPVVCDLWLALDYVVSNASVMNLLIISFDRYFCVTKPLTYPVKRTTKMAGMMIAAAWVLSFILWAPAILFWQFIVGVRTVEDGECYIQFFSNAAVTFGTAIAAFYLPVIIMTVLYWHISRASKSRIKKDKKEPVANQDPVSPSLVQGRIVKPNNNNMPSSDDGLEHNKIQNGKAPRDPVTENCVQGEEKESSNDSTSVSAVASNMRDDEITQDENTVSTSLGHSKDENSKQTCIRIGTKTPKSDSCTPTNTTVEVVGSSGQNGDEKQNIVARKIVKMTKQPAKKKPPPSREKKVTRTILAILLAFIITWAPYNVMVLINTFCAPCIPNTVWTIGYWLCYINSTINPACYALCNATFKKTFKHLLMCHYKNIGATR
Chain of Voltage-gated inwardly rectifying potassium channel KCNH2 (Q12809 whole entry): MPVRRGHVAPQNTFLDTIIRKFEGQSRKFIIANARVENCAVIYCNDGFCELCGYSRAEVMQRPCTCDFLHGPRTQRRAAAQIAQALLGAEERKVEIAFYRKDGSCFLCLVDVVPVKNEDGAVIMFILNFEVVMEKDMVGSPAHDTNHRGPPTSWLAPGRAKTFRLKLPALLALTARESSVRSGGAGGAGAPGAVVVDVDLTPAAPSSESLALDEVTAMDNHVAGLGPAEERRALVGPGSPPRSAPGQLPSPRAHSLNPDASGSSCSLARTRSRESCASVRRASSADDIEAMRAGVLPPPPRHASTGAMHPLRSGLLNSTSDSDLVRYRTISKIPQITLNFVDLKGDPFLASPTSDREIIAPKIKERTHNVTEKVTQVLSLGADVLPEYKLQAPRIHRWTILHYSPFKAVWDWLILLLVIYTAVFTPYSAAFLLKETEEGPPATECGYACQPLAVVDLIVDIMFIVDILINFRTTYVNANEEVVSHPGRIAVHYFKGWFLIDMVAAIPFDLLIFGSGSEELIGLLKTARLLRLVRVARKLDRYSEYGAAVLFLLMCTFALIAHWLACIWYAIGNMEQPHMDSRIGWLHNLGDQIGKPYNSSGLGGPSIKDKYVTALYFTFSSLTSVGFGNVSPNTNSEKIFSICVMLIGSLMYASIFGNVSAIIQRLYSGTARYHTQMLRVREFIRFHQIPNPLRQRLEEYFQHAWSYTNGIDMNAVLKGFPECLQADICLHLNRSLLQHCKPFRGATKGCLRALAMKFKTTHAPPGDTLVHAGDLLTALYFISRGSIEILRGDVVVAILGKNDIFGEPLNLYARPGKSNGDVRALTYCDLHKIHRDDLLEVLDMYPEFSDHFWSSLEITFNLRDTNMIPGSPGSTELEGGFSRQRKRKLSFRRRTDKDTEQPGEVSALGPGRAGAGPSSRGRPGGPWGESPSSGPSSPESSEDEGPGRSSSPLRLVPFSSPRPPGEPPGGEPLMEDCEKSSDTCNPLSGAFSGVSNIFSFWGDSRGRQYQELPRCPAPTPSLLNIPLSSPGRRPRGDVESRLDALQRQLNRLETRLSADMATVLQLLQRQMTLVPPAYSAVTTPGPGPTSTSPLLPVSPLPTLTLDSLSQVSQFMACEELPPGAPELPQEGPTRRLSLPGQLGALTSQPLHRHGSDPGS
Chain of Muscarinic acetylcholine receptor M3 (P20309 whole entry): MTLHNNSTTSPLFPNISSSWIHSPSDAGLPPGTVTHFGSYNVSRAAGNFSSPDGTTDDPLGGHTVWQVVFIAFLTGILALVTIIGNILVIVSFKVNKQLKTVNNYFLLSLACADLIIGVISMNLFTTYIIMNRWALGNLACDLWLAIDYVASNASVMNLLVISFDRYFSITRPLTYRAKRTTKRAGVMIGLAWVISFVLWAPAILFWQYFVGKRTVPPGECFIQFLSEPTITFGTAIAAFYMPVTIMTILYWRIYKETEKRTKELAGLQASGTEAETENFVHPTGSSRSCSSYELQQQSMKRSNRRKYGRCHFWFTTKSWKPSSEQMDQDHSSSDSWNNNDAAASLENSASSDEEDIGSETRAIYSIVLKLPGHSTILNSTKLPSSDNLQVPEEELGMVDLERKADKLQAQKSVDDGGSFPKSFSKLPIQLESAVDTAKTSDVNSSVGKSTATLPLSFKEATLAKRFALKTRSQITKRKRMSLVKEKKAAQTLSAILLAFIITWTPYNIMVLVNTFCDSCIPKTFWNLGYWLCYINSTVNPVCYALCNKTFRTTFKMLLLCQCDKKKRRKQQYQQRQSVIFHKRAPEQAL

fraction unbound [1]: 0.002 | EC50 [2]: > 30 µM | EC50 [3]: 0.091 µM | Drug metabolism [5]: Metabolite_Detected | Kp [6]: 0.74 | Drug metabolism [8]: Metabolite_Detected | fraction unbound [9]: 0.011 | Drug metabolism [10]: Metabolite_Detected | EC50 [11]: > 30 µM | pEC50 [13]: 7.06 | Drug metabolism [14]: Metabolite_Detected | K(p,uu,brain) [15]: 2.6
Structure (SMILES): Cc1nnc2sc(C(=O)NCc3ccc(-c4cccnc4F)cc3)c(N)c2c1C
Activity [4]: Non-Toxic | Activity [7]: Non-Toxic | IC50 [12]: > 33 µM
